ChEMBL document CHEMBL4706601, “The endocannabinoid system dual-target ligand N-cycloheptyl-1,2-dihydro-5-bromo-1-(4-fluorobenzyl)-6-methyl-2-oxo-pyridine-3-carboxamide improves disease severity in a mouse model of multiple sclerosis” (Eur J Med Chem, 2020)
The source made the active and inactive calls. The rule behind the calls is not given here.

Key:
[1] = target: T1, Cannabinoid receptor 2 (Homo sapiens, UniProt P34972); experiment: Displacement of [3H]CP55940 from recombinant human CB2R expressed in CHO cell membranes incubated for 90 mins; parameters: species or system Membrane
[2] = target: T2, Monoacylglycerol lipase ABHD6 (Homo sapiens, UniProt Q9BV23); experiment: Inhibition of human ABHD6 expressed in HEK293 cells using 2-OG as substrate preincubated for 30 mins followed by substrate addition and measured after 5 mins by liquid scintillation spectroscopy; type: cell-based
T2 sequence (Q9BV23 whole entry): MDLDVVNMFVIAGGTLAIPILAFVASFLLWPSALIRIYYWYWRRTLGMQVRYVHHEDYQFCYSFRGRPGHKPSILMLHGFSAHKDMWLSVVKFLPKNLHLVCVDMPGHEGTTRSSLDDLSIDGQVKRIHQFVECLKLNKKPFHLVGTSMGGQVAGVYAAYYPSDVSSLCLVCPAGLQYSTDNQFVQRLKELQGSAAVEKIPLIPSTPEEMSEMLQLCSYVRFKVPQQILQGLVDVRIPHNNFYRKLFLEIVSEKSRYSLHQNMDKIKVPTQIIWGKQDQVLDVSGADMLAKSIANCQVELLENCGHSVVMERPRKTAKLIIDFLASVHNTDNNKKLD
Method in brief: (§1)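 Homogenates (40 µg) from HEK293 stably expressing hABHD6 or hABHD12 pre-incubated with compound 30 min at 37 °C in […], 0.1% BSA, pH 7.6; then 10 μM 2-OG for 5 min at 37 °C. Aqueous phase tritium counted after CHCl3:MeOH stop; no-enzyme blanks and non-transfected HEK293 hydrolysis subtracted. Controls WWL70 10 μM, THL 20 μM.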

[3] = target: T3, Lysophosphatidylserine lipase ABHD12 (Homo sapiens, UniProt Q8N2K0); experiment: Inhibition of human ABHD12 expressed in HEK293 cells using 2-OG as substrate preincubated for 30 mins followed by substrate addition and measured after 5 mins by liquid scintillation spectroscopy; type: cell-based; method in brief: as §1
T3 sequence (Q8N2K0 whole entry): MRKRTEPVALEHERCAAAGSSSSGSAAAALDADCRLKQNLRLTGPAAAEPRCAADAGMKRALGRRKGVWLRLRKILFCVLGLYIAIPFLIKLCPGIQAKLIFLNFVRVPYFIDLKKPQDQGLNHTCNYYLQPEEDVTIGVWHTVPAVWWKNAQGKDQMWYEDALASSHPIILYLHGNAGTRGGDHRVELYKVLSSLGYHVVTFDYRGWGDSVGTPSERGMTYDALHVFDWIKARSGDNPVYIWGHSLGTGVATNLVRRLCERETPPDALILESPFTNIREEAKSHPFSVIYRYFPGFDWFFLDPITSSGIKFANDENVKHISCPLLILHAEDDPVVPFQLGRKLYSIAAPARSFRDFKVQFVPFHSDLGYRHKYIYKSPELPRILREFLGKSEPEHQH

[4] = target: T4, Cannabinoid receptor 1 (Homo sapiens, UniProt P21554); experiment: Displacement of [3H]CP55940 from recombinant human CB1R expressed in CHO cell membranes incubated for 90 mins; parameters: species or system Membrane
[5] = target: T5, Fatty-acid amide hydrolase 1 (Homo sapiens, UniProt O00519); experiment: Inhibition of FAAH in human U937 cells using [ethanolamine-1-3H]AEA as substrate preincubated for 15 mins followed by substrate addition and measured after 15 mins by liquid scintillation spectroscopy; type: cell-based, U-937
T5 sequence (O00519 whole entry): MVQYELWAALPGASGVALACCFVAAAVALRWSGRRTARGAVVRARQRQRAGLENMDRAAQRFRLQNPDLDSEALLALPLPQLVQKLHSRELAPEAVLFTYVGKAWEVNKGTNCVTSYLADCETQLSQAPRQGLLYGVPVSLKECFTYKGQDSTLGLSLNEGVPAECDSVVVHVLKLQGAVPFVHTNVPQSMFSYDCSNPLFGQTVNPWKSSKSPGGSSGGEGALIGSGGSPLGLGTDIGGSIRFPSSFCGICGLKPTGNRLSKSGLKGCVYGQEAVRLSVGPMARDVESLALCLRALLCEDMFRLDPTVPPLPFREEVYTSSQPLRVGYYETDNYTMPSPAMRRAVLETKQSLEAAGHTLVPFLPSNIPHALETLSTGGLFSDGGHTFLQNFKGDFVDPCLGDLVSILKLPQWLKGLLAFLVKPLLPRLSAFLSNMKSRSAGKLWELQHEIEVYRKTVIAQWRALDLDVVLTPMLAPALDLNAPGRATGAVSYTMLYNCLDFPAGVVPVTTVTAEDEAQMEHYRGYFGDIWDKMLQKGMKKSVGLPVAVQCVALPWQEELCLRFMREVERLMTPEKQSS
Method in brief: (§2)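 Intact U937 cells, 10^6 per condition, pre-incubated with compound 15 min at 37 °C with shaking (screen at 10 μM; full curves for hits). Substrate: 1 μM AEA with 1 nM [3H]AEA (FAAH) or 10 μM 2-OG with 5 nM [3H]2-OG (MAGL), 15 min at 37 °C. Stopped with CHCl3:MeOH 1:1, aqueous tritium counted; mean ± SD, ≥3 experiments in triplicate.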

[6] = target: T6, Monoglyceride lipase (Homo sapiens, UniProt Q99685); experiment: Inhibition of MAGL in human U937 cells using [glycerol-1,2,3-3H]2-OG as substrate preincubated for 15 mins followed by substrate addition and measured after 15 mins by liquid scintillation spectroscopy; type: cell-based, U-937; method in brief: as §2
T6 sequence (Q99685 whole entry): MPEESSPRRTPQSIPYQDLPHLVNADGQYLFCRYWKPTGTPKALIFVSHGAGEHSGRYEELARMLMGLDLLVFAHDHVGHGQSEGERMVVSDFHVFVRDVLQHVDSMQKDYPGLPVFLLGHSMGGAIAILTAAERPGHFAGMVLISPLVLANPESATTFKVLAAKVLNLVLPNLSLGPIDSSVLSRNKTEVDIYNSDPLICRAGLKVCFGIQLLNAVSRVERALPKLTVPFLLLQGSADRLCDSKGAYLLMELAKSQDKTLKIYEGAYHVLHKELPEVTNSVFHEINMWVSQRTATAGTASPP

[7] = target: Cannabinoid receptor 2 (Mus musculus) (UniProt P47936); experiment: Agonist activity at CB2R in LPS induced mouse BV2 cells assessed as increase in IL-10 secretion at 10 uM preincubated for 30 mins followed by LPS stimulation for 4 hrs by ELISA; type: cell-based; settings: BV-2, filed as agonist, time 270.0 min
Method in brief: (§3)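 BV-2 murine microglia grown in high-glucose DMEM with 10% FBS. Treatments in FBS-free medium: test agonist 10 μM for 30 min, then LPS 5 μg/ml for 4 h; SR144528 10 μM given 15 min before agonist. DMSO ≤0.1% final. Medium spun 10 min at 1000×g; IL-1β, IL-6, IL-10 quantified by ELISA; three independent experiments in duplicate.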

[8] = target: Cannabinoid receptor 2 (Mus musculus) (UniProt P47936); experiment: Agonist activity at CB2R in LPS induced mouse BV2 cells assessed as decrease in IL6 secretion at 10 uM preincubated for 30 mins followed by LPS stimulation for 4 hrs by ELISA; type: cell-based; settings: BV-2, filed as agonist, time 270.0 min; method in brief: as §3
[9] = target: Cannabinoid receptor 2 (Mus musculus) (UniProt P47936); experiment: Agonist activity at CB2R in LPS induced mouse BV2 cells assessed as decrease in IL-1beta secretion at 10 uM preincubated for 30 mins followed by LPS stimulation for 4 hrs by ELISA; type: cell-based; settings: BV-2, filed as agonist, time 270.0 min; method in brief: as §3
[10] = species: Homo sapiens; experiment: Selectivity index, ratio of Ki for human CB1R expressed in CHO cell membranes to Ki for human CB2R expressed in CHO cell membranes; type: cell-based
[11] = target: T4, Cannabinoid receptor 1; experiment: Agonist activity at human CB1R expressed in CHO cell membranes after 90 mins by [35S]GTPgammaS assay; type: functional, Membrane
Method in brief: (§4)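 In-house CHO membranes expressing hCB1 or hCB2 (10 µg) in 50 mM Tris-HCl, 3 mM MgCl2, 0.2 mM EDTA, 100 mM NaCl, 0.5% fatty-acid-free BSA, pH 7.4, with 10 μM GDP and 0.1 nM [35S]GTPγS. Incubated 90 min at 30 °C; antagonist pre-incubated 30 min. Nonspecific binding with 10 μM GTPγS; bound label by filtration and counting; ≥3 experiments in triplicate.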

[12] = target: T1, Cannabinoid receptor 2; experiment: Agonist activity at human CB2R expressed in CHO cell membranes after 90 mins by [35S]GTPgammaS assay; type: functional, Membrane; method in brief: as §4
[13] = target: Cannabinoid receptor 1 (Rattus norvegicus) (UniProt P20272); experiment: Agonist activity at CB1R in Sprague-Dawley rat hippocampal synaptosomes assessed as inhibition of 4-AP evoked glutamate release at 10 uM preincubated for 8 mins followed by 4-AP addition by HPLC analysis; type: subcellular; settings: Hippocampus, filed as agonist
Method in brief: (§5)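 Rat (male Sprague Dawley, 200-250 g) hippocampal synaptosomes from Percoll gradient, superfused at 37 °C (0.5 ml/min); 4-AP 600 μM for 2 min. Compounds and antagonists (SR141716A, SR144528, 1 μM) added 8 min before 4-AP and kept during it; basal effects tested by 2-min exposure alone. Endogenous glutamate by HPLC as pmol/mg protein; overflow = stimulated minus basal in control chambers; n = 3–9, triplicate.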

[14] = target: Cannabinoid receptor 1 (Rattus norvegicus) (UniProt P20272); experiment: Agonist activity at CB1R in Sprague-Dawley rat hippocampal synaptosomes assessed as inhibition of 4-AP evoked glutamate release at 10 uM preincubated for 8 mins followed by 4-AP addition in presence of 1 uM CB2R antagonist, SR144528 by HPLC analysis; type: subcellular; settings: Hippocampus, filed as agonist; method in brief: as §5

T4 sequence (P21554 whole entry): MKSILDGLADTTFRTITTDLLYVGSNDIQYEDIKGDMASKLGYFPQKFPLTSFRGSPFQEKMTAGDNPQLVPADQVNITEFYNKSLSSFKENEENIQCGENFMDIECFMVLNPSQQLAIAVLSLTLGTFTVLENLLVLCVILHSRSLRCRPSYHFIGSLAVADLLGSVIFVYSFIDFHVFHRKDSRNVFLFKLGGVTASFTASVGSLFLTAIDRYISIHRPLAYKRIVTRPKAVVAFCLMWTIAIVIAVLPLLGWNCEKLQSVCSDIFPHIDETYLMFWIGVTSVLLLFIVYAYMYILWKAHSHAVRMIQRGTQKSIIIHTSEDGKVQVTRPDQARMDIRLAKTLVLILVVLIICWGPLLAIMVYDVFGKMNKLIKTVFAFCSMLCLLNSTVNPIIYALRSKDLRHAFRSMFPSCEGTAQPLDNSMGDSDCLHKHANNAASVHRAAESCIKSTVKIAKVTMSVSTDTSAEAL
Sequence of Cannabinoid receptor 2 (Mus musculus) (P47936 whole entry): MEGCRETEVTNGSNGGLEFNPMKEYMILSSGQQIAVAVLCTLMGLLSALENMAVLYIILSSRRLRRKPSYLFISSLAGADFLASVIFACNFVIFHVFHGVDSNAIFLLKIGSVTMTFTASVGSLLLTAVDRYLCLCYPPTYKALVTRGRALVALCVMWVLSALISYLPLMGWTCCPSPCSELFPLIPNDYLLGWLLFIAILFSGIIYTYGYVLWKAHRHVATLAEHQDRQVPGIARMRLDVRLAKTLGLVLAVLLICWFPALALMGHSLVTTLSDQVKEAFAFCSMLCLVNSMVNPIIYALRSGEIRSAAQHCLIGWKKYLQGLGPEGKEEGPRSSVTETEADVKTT
T1 sequence (P34972 whole entry): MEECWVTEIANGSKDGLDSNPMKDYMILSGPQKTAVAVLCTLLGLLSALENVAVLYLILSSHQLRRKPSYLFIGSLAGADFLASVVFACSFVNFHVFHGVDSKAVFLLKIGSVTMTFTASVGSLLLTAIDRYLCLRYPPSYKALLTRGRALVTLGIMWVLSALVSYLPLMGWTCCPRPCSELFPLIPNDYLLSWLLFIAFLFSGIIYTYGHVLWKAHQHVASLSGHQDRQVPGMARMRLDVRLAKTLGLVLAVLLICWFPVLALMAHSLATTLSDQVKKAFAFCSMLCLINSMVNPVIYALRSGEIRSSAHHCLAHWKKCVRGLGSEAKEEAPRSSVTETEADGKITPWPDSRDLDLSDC
Sequence of Cannabinoid receptor 1 (Rattus norvegicus) (P20272 whole entry, the tested form may be a part): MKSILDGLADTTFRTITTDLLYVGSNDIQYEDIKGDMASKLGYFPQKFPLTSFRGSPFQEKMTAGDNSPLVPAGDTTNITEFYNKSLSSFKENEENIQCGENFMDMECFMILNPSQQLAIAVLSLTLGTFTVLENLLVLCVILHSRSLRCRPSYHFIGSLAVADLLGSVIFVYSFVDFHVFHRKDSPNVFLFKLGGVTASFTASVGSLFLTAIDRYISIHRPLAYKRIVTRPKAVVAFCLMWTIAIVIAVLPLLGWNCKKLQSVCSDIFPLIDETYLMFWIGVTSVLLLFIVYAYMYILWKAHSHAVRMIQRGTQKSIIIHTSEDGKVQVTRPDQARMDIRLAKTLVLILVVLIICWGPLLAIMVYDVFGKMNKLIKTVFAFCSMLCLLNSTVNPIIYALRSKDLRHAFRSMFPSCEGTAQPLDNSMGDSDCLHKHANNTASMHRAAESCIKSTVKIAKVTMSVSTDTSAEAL

Row | Compound | Ki [1] | IC50 [2] | IC50 [3] | Ki [4] | IC50 [5] | IC50 [6] | Activity [7] | Activity [8] | Activity [9] | Ratio Ki [10] | EC50 [11] | EC50 [12] | Activity [13] | Activity [14]
1 | CC(=O)N[C@@H]1[C@@H](O)[C@H](O)[C@@H](CO)O[C@H]1NC(=O)c1cc(Br)c(C)n(Cc2ccc(F)cc2)c1=O | > 10000 nM | > 10 µM | > 10 µM | > 10000 nM | > 10 µM | > 10 µM |  |  |  |  |  |  |  | 
2 | CCCC(C)(C)c1ccc2c(c1)OC(C)(C)[C@@H]1CC=C(C)C[C@@H]21 |  |  |  |  |  |  | Active | Active | Active |  |  |  |  | 
3 | COc1ccc(-c2cc(C(=O)NC3CCCCCC3)c(OCc3ccc(F)cc3)nc2C)cc1 | 919 nM | 0.53 µM | > 10 µM | > 10000 nM | > 10 µM | > 10 µM |  |  |  |  |  |  |  | 
4 | Cc1ccc(C(=O)NC2CCCCCC2)c(OCc2ccc(F)cc2)n1 | 33.9 nM | > 10 µM | > 10 µM | 16.6 nM | > 10 µM | > 10 µM |  |  |  | 0.49 | 86.2 nM | 11.6 nM |  | 
5 | Cc1ccc(C(=O)NC2CCCCCC2)c(=O)n1Cc1ccc(F)cc1 | 4.7 nM | > 10 µM | > 10 µM | 37.7 nM | > 10 µM | > 10 µM |  |  |  |  | 40.4 nM | 4.15 nM |  | 
6 | CCCCC/C=C\C/C=C\C/C=C\C/C=C\CCCC(=O)NCCCl |  |  |  |  |  |  |  |  |  |  |  |  | Active | Active
